Variants at the floor of the assay were thinned out.
B1: tRNA (parent)
chain: GUUCCGUUGGCGUAAUGGUAACGCGUCUCCCUCCUAAGGAGAAGACUGCGGGUUCGAGUCCCGUACGGAACG

Variants of: B1
Assay: yeast fitness relative to wild type (ratio to wild type); higher = fitter; tRNA-Arg(CCU), competitive growth, 37 C, YPD
Procedure, shortened: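 Genotype frequency changes were the basis for Darwinian fitness relative to wild type. The frequencies came from 100-nucleotide paired-end sequencing of gene amplicons from the start population and each end population of pooled yeast strains with tRNA-Arg(CCU) gene variants at the native locus. Competition ran in YPD at 37°C for 24 hours in six replicates, genotypes needed ≥ 100 starting reads, and estimates < 0.5 were set to 0.5.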

Point of comparison: U16G C31G A45U, yeast fitness 0.974. Against it:
- U16G C61G A65U — lower, ≤ 0.5
- U16G C55G — lower, 0.544
- U16G C55U — lower, 0.817
- U16C C34A A37G U59A — lower, ≤ 0.5
- U16C U19A — higher, 1.16
- U16C C55U A57C G58A — lower, 0.593
- U16C C30G C61U G68A — lower, ≤ 0.5
- U16C A36U G44C A65C — lower, ≤ 0.5
- U16G A45G G67C — lower, 0.63
- U16C C29G U53A U64C — lower, ≤ 0.5
- U16G U28C G51A C55G — lower, ≤ 0.5
- U16C C34G C55G — lower, ≤ 0.5
- U16C C34G C55A — lower, 0.58
- U16C A37C G67A — lower, 0.553
- U16C G17C C27G A65U — lower, ≤ 0.5
- U16G A57G — lower, 0.805
- U16G A36G A45G — lower, 0.745
- U16G U54C — lower, 0.704
- U16C C60U — lower, 0.79
- U16C C33U A36C C49G — lower, ≤ 0.5
- U16C G17C C31U A37U — lower, ≤ 0.5
- U16C C62G — lower, 0.717
- U16C G39A C61G C62G — lower, ≤ 0.5
- U16C C22U A37U C49A — lower, 0.574
- U16G G39A C61G — lower, ≤ 0.5
- U16C A43C U54A C55U C60U G68A — lower, ≤ 0.5
- U16C C49G — lower, 0.909
- U16C C49U — lower, 0.867
- U16G A37G A45C C61G A69C — lower, ≤ 0.5
- U16C C27G C33A G38C A42G — lower, 0.884
- U16G G41C — lower, 0.604
- U16C G23C G51C — lower, ≤ 0.5
- U16G C34U C46G U59A — lower, ≤ 0.5
- U16G A37U U47A G52U — lower, ≤ 0.5
- U16G G39A A45C C61A — lower, 0.617
- U16C C27U — higher, 1.02
- U16C C27A — lower, 0.963
- U16C C34U C49G — lower, ≤ 0.5
- U16C C31G G41A G52C C60U C62G C66G — lower, ≤ 0.5
- U16C A21C A37G U54C C55A — lower, ≤ 0.5
- U16A U54C C55G — lower, ≤ 0.5
- U16G A70C — lower, 0.911
- U16G A70G — higher, 1.03
- U16C A21C G41A — lower, ≤ 0.5
- U16C A36C A37U — lower, ≤ 0.5
- U16G C22G G67C — lower, 0.709
- U16C A43C — higher, 1.01
- U16G C24G C27A — lower, ≤ 0.5
- U16G C60U — lower, 0.772
- U16C A42U — lower, 0.969
- U16C A42C — lower, 0.93
- U16G G44C G68A A69U — lower, 0.609
- U16C G51C C55G C62A — lower, ≤ 0.5
- U16C A21C G41A G56A — lower, ≤ 0.5
- U16G U28A G52C U54A C66U — lower, ≤ 0.5
- U16G G44C C62A — lower, 0.875
- U16G G44C C62U — lower, 0.566
- U16C C46G — higher, 0.979
- U16C C46A — higher, 1.02
- U16G A21U C46G — lower, ≤ 0.5
- U16C C30U C34G G39A — lower, ≤ 0.5
- U16C U19C U35C — lower, ≤ 0.5
- U16C C22A C24A U26C — lower, ≤ 0.5
- U16C C22U G68C — lower, ≤ 0.5
- U16C C29G C49U C60G — lower, ≤ 0.5
- U16G G56U — lower, 0.706
- U16G A42G — lower, 0.78
- U16C C29A — lower, 0.629
- U16C C29U — lower, 0.738
- U16C C22G A43U — lower, 0.692
- U16C A37C A42G G56C — lower, ≤ 0.5
- U16C G17A C27U C34G G38C A43G C62A — lower, ≤ 0.5
- U16C G18A C24G A57C — lower, ≤ 0.5
- U16C A21U C62U — lower, ≤ 0.5
- U16C A20G U32C — lower, 0.684
- U16C G58A — lower, 0.87
- U16C A21C C49A A57G G58A C66U G68A — lower, ≤ 0.5
- U16C G23C C29G A43U G50A A65C — lower, ≤ 0.5
- U16C A40U U47A — lower, 0.532
- U16G G48A G68A — higher, 1.09
- U16C G17C C24U — lower, 0.559
- U16C C24G U28A A43C — lower, ≤ 0.5
- U16G G68U — lower, 0.853
- U16C U59A G67C — lower, 0.675
- U16C C22U G25A C31G G52A — lower, 0.589
- U16C C22G C46G C49U A69U — lower, 0.55
- U16G U26C C49G — lower, ≤ 0.5
- U16C A40U A57C C66U — lower, ≤ 0.5
- U16C C22G U54C — lower, 0.661
- U16C G51A A70G — lower, 0.578
- U16C C46G A57U — lower, 0.588
- U16G C24G U59A — lower, ≤ 0.5
- U16G A69C — higher, 1.04
- U16C C55U G67A — lower, 0.528
- U16C C22A C31G C46A C49U U54C G68A — lower, ≤ 0.5
- U16C C49G C55G C60A C62A G68A A69U — lower, ≤ 0.5
- U16C C31G A36U C60G — lower, 0.694
- U16G U26G A36G G67U G68C — lower, ≤ 0.5
- U16C U19A U26A — lower, 0.648
- U16C U32C G41C G50A C61G — lower, 0.567
- U16C A70G — lower, 0.945
- U16C A70C — higher, 1.1
- U16C C22A U53C C66G A69U — lower, ≤ 0.5
- U16G U47A — lower, 0.781
- U16C A20U G25C C60A — lower, ≤ 0.5
- U16G U35A G51C C61U — lower, ≤ 0.5
- U16G C46G — higher, 1.06
- U16G C46A — lower, 0.754
- U16C C29A C55G — lower, 0.573
- U16A U64C C66U — lower, 0.68
- U16C A45C C60G — lower, ≤ 0.5
- U16G G23A A40C C66U — lower, ≤ 0.5
- U16G G18A A21U A40C G58C A65C C66G — lower, ≤ 0.5
- U16C A20G C29U C62U — lower, ≤ 0.5
- U16C C31A G56A A65G C66A G68C — lower, ≤ 0.5
- U16G C24U G44A C46G — lower, ≤ 0.5
- U16C A20C C27U — lower, 0.662
- U16C A57U C66U — lower, 0.531
- U16C C34A G41A — lower, ≤ 0.5
- U16G — higher, 1
- U16C — higher, 1.01
- U16G C29G C33U G39A C49U — lower, ≤ 0.5
- U16C C33U — lower, 0.686
- U16G C31U G51C A65C — lower, ≤ 0.5
- U16G A20C C60U — lower, ≤ 0.5
- U16C A21C C31A A37G C55A — lower, ≤ 0.5
- U16C A37C C55G A69U — lower, ≤ 0.5
- U16C U26A C46U G56A C61G G67A — lower, ≤ 0.5
- U16G C30U — lower, 0.777
- U16C C22U U47A C60G C62A — lower, ≤ 0.5
- U16C G41C C46A — lower, 0.721
- U16C G56A A69U — lower, 0.799
- U16G U28G C34U G63C — lower, 0.608
- U16C C30A A37U — lower, ≤ 0.5
- U16G U54A C55U C66A — lower, 0.58
- U16G C34U C60A A70C — lower, ≤ 0.5
- U16G C46U A69C — higher, 1.07
- U16G C31G G63C A65U — lower, ≤ 0.5
- U16G G39A A45C G67A — lower, ≤ 0.5
- U16G U59C C60G — lower, ≤ 0.5
- G17A A20C C49G — lower, ≤ 0.5
- U16G A65C — lower, 0.932
- U16G A65G — lower, 0.904
- U16C G68C A69U — lower, ≤ 0.5
- U16C G41C — lower, 0.867
- U16C C55A G67A A70G — lower, ≤ 0.5
- U16C C27G C60G — lower, 0.603
- U16C C22G U53A — lower, 0.544
- U16G A45G C66U — lower, 0.771
- U16C A42U G63C — lower, ≤ 0.5
- U16G C46A C66A — lower, ≤ 0.5
- U16C C33U G58A — lower, ≤ 0.5
- U16C C33G C49A C55G G56C — lower, ≤ 0.5
- U16C C29U A36U A40C C46U U64C — lower, ≤ 0.5
- U16C C31A — lower, 0.906
- U16C C31U — lower, 0.953
- U16C G44A U54C G56C — lower, 0.558
- U16G C31G C66U — lower, 0.586
- U16C U32G C49G C55A — lower, ≤ 0.5
- U16G U54C C60A — lower, ≤ 0.5
- U16G U28A A42G — lower, 0.665
- U16C G17A C33U C49A C62G — lower, 0.57
- U16C G56A — higher, 1.01
- U16C A40U G50U — lower, ≤ 0.5
- U16C G18A C34G G39A C62A — lower, ≤ 0.5
- U16G C34U A57G A69C — lower, ≤ 0.5
